According to ChEMBL document CHEMBL3745659, “Synthesis and Characterization of 4,11-Diaminoanthra[2,3-b]furan-5,10-diones: Tumor Cell Apoptosis through tNOX-Modulated NAD(+)/NADH Ratio and SIRT1” (J Med Chem, 2015):
Active and inactive are the calls of the source. No cut-off for these calls is given here.

Experiments:
AGS [1] = test: Upregulation of phosphorylated p53 level in human AGS cells at 1 and 5 uM after 24 hrs by Western blot analysis; format: functional, cell-based
L1210 = test: Antiproliferative activity against mouse L1210 cells after 72 hrs by MTT assay; settings: L1210, 72 h
HeLa = test: Antiproliferative activity against human HeLa cells after 72 hrs by MTT assay; format: functional, cell-based
AGS [2] = test: Upregulation of acetylated p53 level in human AGS cells at 1 and 5 uM after 24 hrs by Western blot analysis; format: functional, cell-based
AGS [3] = test: Downregulation of tNOX protein level in human AGS cells at 0.1 to 0.5 uM after 24 hrs by Western blot analysis; format: functional, cell-based
AGS [4] = test: Induction of apoptosis in human AGS cells assessed as change in mitochondrial transmembrane potential incubated for 1.5 hrs by DiOC6(3) dye-based flow cytometric analysis; format: functional, cell-based
[5] = Antiproliferative activity against human K562/4 cells after 72 hrs by MTT assay; format: functional, cell-based; settings: K562/4, 72 h
AGS [6] = test: Downregulation of SIRT1 protein level in human AGS cells at 1 and 5 uM after 24 after 24 hrs by Western blot analysis; format: functional, cell-based
AGS [7] = test: Induction of apoptosis in human AGS cells after 24 hrs by annexin V-FITC staining-based flow cytometric analysis; format: functional, cell-based
Summary of the method: (§1)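 AGS cells exposed to compound for 24 h; Annexin V-FITC staining and flow cytometry used to give percentage of apoptotic cells; mean ± S.E. from at least three independent experiments.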

AGS [8] = test: Downregulation of Bid protein level in human AGS cells after 24 hrs by Western blot analysis; format: functional, cell-based
K562 [9] = test: Resistance index, ratio of IC50 for human K562/4 cells to IC50 for human K562 cells; format: functional
AGS [10] = test: Upregulation of caspase3-directed PARP cleavage in human AGS cells at 5 uM after 24 hrs by Western blot analysis; format: functional, cell-based
CCRF-CEM = test: Antiproliferative activity against human CEM cells after 72 hrs by MTT assay; format: functional, cell-based
[11] = target: T1, NAD-dependent protein deacetylase sirtuin-1 (Homo sapiens) (UniProt Q96EB6); test: Inhibition of human recombinant SIRT1 deacetylase activity using Arg-His-Lys-Lys(epsilon-acetyl)-AMC as substrate at 5 uM incubated for 45 mins by fluorescence analysis
T1 sequence (whole entry): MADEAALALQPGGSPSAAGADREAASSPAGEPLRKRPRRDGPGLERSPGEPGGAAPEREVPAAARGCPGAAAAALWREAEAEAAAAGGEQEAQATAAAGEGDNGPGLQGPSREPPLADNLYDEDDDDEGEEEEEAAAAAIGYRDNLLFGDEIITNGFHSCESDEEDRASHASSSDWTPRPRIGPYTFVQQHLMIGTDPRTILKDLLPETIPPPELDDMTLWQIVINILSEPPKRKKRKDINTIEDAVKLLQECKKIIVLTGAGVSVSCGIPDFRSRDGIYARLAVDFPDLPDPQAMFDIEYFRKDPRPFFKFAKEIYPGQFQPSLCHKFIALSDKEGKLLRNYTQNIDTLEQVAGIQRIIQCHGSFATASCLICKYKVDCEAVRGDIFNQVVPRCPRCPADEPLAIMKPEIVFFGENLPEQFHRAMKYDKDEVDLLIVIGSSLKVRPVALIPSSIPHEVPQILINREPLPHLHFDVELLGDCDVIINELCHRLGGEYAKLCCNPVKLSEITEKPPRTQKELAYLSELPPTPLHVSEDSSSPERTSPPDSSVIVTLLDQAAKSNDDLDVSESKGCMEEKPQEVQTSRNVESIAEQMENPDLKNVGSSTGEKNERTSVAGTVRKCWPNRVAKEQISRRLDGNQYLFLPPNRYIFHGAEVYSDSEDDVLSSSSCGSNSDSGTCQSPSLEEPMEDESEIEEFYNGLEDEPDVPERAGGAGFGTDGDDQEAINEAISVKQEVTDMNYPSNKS

K562 [12] = test: Antiproliferative activity against human K562 cells after 72 hrs by MTT assay; format: functional, cell-based; settings: K562, 72 h
[13] = Antiproliferative activity against human HCT116 cells after 72 hrs by MTT assay; format: functional, cell-based; settings: HCT-116, 72 h
AGS [14] = test: Induction of apoptosis in human AGS cells assessed as necrotic cells at 10 uM after 24 hrs by annexin V-FITC staining-based flow cytometric analysis (Rvb=1.1%); format: functional
AGS [15] = test: Downregulation of tNOX protein level in human AGS cells at 1 and 5 uM after 24 hrs by Western blot analysis; format: functional, cell-based
[16] = target: T2, DNA topoisomerase 1 (Homo sapiens) (UniProt P11387); test: Inhibition of Top1 (unknown origin)-mediated relaxation of pBR322 DNA at 2.5 uM incubated for 30 mins by ethidium bromide staining-based gel electrophoresis assay
T2 sequence (whole entry): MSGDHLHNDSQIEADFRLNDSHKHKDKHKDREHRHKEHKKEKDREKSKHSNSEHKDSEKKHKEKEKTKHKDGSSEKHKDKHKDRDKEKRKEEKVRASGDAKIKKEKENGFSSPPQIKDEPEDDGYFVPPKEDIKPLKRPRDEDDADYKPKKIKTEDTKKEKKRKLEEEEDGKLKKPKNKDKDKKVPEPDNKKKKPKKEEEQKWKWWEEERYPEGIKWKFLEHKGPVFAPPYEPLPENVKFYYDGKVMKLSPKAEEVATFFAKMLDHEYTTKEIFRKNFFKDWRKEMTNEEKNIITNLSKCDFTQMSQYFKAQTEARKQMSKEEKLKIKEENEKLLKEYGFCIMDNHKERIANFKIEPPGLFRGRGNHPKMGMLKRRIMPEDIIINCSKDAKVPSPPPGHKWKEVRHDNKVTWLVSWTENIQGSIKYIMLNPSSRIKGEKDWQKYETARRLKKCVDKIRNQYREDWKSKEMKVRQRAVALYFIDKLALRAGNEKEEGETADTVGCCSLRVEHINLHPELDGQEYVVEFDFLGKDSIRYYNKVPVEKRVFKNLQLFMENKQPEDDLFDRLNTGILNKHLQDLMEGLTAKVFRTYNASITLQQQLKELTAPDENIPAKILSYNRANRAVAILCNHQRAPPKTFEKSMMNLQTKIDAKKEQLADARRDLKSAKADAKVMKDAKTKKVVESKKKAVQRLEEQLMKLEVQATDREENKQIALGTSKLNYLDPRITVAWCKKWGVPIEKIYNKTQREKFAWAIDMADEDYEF
Summary of the method: (§2)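 Supercoiled pBR322 plasmid treated with Top1 without drug or with compound at 0.5, 2.5 or 10 µM; camptothecin as reference; relaxation assessed by gel electrophoresis.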

AGS [17] = test: Induction of apoptosis in human AGS cells assessed as late apoptotic cells at 10 uM after 24 hrs by annexin V-FITC staining-based flow cytometric analysis (Rvb=5.5%); format: functional; summary of the method: as §1
AGS [18] = test: Induction of apoptosis in human AGS cells assessed as early apoptotic cells at 10 uM after 24 hrs by annexin V-FITC staining-based flow cytometric analysis (Rvb=9.8%); format: functional; summary of the method: as §1
AGS [19] = test: Induction of apoptosis in human AGS cells assessed as viable cells at 10 uM after 24 hrs by annexin V-FITC staining-based flow cytometric analysis (Rvb=83.7%); format: functional; summary of the method: as §1
[20] = target: T2, DNA topoisomerase 1 (Homo sapiens); test: Inhibition of Top1 (unknown origin)-mediated relaxation of pBR322 DNA at 0.5 uM incubated for 30 mins by ethidium bromide staining-based gel electrophoresis assay; summary of the method: as §2
AGS [21] = test: Upregulation of total p53 level in human AGS cells at 1 and 5 uM after 24 hrs by Western blot analysis; format: cell-based
Calf thymus DNA = test: Binding affinity to calf thymus double stranded DNA by spectrophotometric titration method; format: nucleic-acid assay; settings: Bos taurus
Summary of the method: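 Absorption spectra of compound recorded while double-stranded DNA concentration was increased (spectrophotometric titration); extinction at absorption maxima 540 and 585 nm and band shift followed.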

[22] = Drug uptake in human K562/4 cells at 3 uM incubated for 2 hrs in presence of verapamil by flow cytometric analysis; format: ADME, cell-based; settings: k562/4, 2 h
Summary of the method: (§3)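 K562 and K562/4 cells incubated 2 h with 3 µM compound; uptake measured by flow cytometry as ratios (arbitrary units) of mean fluorescence channels of the histograms; verapamil (10 µM), a Pgp transport blocker, added 30 min before compound where used.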

[23] = target: T1, NAD-dependent protein deacetylase sirtuin-1 (Homo sapiens); test: Inhibition of human recombinant SIRT1 deacetylase activity using Arg-His-Lys-Lys(epsilon-acetyl)-AMC as substrate incubated for 45 mins by fluorescence analysis
AGS [24] = test: Upregulation of caspase3-directed PARP cleavage in human AGS cells at 1 to 5 uM after 24 hrs by Western blot analysis; format: functional, cell-based
[25] = target: T2, DNA topoisomerase 1 (Homo sapiens); test: Inhibition of Top1 (unknown origin)-mediated relaxation of pBR322 DNA at 0.5 to 10 uM incubated for 30 mins by ethidium bromide staining-based gel electrophoresis assay; summary of the method: as §2
K562 [26] = test: Drug uptake in human K562 cells at 3 uM incubated for 2 hrs in presence of verapamil by flow cytometric analysis; format: ADME, cell-based; settings: k562, 2 h; summary of the method: as §3
[27] = Drug uptake in human K562/4 cells at 3 uM incubated for 2 hrs by flow cytometric analysis; format: ADME, cell-based; settings: k562/4, 2 h; summary of the method: as §3

Row | SMILES | Activity (AGS [1]) | IC50 (L1210) [nM] | IC50 (HeLa) [nM] | Activity (AGS [2]) | Activity (AGS [3]) | IC50 [5] [nM] | Activity (AGS [6]) | Activity (AGS [7]) | Activity (AGS [8]) | Ratio IC50 (K562 [9]) | Activity (AGS [10]) | IC50 (CCRF-CEM) [nM] | IC50 (K562 [12]) [nM] | IC50 [13] [nM] | further results
1 | NCCNc1c2c(c(NCCN)c3occc13)C(=O)c1ccccc1C2=O | Active | 300 | 550 | Active | Active | 150 | Active | Dose-dependent effect | Active | 1.36 | Active | 750 | 110 | 110 | Activity (AGS [4]): Active; inhibition [11]: Active
2 | CN1CCN(C(=O)c2cc3c(NCCNC(=N)N)c4c(c(NCCNC(=N)N)c3o2)C(=O)c2ccccc2C4=O)CC1 | inactive | 79300 | 38400 | inactive |  | > 100000 | inactive | inactive | inactive | >2 | inactive | 97700 | 49500 | 4500 | Activity (AGS [14]): inactive; Activity (AGS [15]): inactive; inhibition [16]: Active; Activity (AGS [17]): inactive; Activity (AGS [18]): inactive; Activity (AGS [19]): inactive; inhibition [20]: Active; Activity (AGS [21]): Not Active
3 | Cc1cc2c(NCCNC(=N)N)c3c(c(NCCNC(=N)N)c2o1)C(=O)c1ccccc1C3=O |  |  |  |  |  |  |  |  |  |  |  |  |  |  | inhibition [16]: Active
4 | NCCCNc1c2c(c(NCCCN)c3occc13)C(=O)c1ccccc1C2=O |  | 730 | 870 |  |  |  |  |  |  |  |  | 890 |  | 410 | 
5 | N=C(N)NCCNc1c2c(c(NCCNC(=N)N)c3sccc13)C(=O)c1ccccc1C2=O |  |  |  |  |  |  |  |  |  |  |  |  |  |  | inhibition [16]: Active
6 | CNCCNc1c2c(c(NCCNC)c3oc(C)cc13)C(=O)c1ccccc1C2=O |  |  | 190 |  |  | 4260 |  |  |  | 35.5 |  |  |  | 1600 | 
7 | O=C1c2c(O)ccc(O)c2C(=O)c2c(NCCNCCO)ccc(NCCNCCO)c21 |  |  |  |  |  |  |  |  |  |  |  |  |  |  | Ka (Calf thymus DNA): 1 ×10⁶ /M
8 | O=C1c2ccccc2C(=O)c2c1c(NCCNCCO)c1ccoc1c2NCCNCCO | Active | 140 | 460 | Active | Active | 9800 | Active | Dose-dependent effect | Active | 89.09 | Active | 430 | 110 | 220 | Activity (AGS [4]): Active; Drug uptake [22]: Active
9 | NC(=O)c1cccnc1 |  |  |  |  |  |  |  |  |  |  |  |  |  |  | inhibition [23]: Active
10 | CN(C)CCNc1c2c(c(NCCN(C)C)c3occc13)C(=O)c1ccccc1C2=O | Active | 230 | 390 | Active | Active | 210 | Active | Dose-dependent effect | Active | 1.75 | Active | 340 | 120 | 150 | Activity (AGS [4]): Active
11 | CN1CCN(C(=O)c2cc3c(NCCN)c4c(c(NCCN)c3o2)C(=O)c2ccccc2C4=O)CC1 | Active | 26100 | 61300 |  |  | > 100000 |  | inactive | Active | >4 |  | 25000 | 25200 | 3100 | Activity (AGS [14]): inactive; Activity (AGS [15]): inactive; Activity (AGS [17]): inactive; Activity (AGS [18]): inactive; Activity (AGS [24]): inactive; Activity (AGS [19]): inactive; inhibition [25]: inactive; inhibition [11]: inactive
12 | COc1cccc2c1C(=O)c1c(O)c3c(c(O)c1C2=O)C[C@@](O)(C(=O)CO)C[C@@H]3O[C@H]1C[C@H](N)[C@H](O)[C@H](C)O1 [DOXORUBICIN] |  | 370 |  |  | Active | 9750 |  |  |  |  |  | 60 | 120 | 110 | Drug uptake (K562 [26]): Active; Drug uptake [27]: Not Active; Drug uptake [22]: Not Active
13 | NCCNC(=O)c1cc2c(NCCN)c3c(c(NCCN)c2o1)C(=O)c1ccccc1C3=O |  | 26400 | 83800 |  |  |  |  |  |  |  |  | 105000 |  | 6520 | 
